Reference: ChEMBL document CHEMBL1125894, “Dual-action cephalosporins: cephalosporin 3'-quaternary ammonium quinolones” (1991)
Converted amounts (≈) assume the structure as drawn.

What was measured:
[1] = target: T1, Penicillin-binding protein 1B (Escherichia coli K-12) (UniProt P02919); test: Concentration required for 90% inhibition against 90 kDa penicillin-binding protein 1b binding using [14C]-Pen G as the radioligand.
T1 sequence (whole entry): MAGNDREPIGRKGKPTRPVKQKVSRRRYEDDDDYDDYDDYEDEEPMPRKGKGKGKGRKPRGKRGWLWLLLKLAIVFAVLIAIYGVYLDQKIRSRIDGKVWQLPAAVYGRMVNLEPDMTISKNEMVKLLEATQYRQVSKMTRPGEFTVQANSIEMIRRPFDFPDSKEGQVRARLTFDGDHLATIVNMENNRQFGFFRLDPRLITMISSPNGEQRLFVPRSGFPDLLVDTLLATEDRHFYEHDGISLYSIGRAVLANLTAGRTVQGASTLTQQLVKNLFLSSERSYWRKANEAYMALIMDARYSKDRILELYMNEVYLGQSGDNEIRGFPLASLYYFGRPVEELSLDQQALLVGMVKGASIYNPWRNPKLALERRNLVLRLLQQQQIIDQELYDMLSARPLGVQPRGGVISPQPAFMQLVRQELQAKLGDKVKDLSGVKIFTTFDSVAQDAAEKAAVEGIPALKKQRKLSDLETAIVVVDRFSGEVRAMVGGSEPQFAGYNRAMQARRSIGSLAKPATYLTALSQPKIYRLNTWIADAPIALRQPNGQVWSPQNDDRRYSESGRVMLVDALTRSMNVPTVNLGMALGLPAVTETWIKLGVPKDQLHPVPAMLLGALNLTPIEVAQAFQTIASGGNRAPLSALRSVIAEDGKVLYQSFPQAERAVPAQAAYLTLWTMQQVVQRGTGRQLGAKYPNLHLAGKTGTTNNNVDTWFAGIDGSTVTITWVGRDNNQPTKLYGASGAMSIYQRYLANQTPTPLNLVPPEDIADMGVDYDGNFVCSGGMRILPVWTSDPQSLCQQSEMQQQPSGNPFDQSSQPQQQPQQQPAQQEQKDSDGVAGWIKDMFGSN
Summary of the method: (§1)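 Solubilized membranes from sonicated E. coli DC-0 were used. PBP binding was measured as inhibition of [14C]penicillin G binding to each PBP.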

[2] = test system: Escherichia coli; test: In vitro antibacterial activity against Escherichia coli 257; type: functional
Summary of the method: (§2)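 Serial 2-fold dilutions in the NCCLS broth microdilution method for aerobic nonfastidious organisms, with an 18-h incubation. The value is reported as the minimum inhibitory concentration (MIC).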

[3] = test system: Staphylococcus aureus; test: In vitro antibacterial activity against Staphylococcus aureus 95(MR); type: functional
Summary of the method: (§3)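 Staphylococci were tested by the standard agar dilution procedure using serial 2-fold dilutions of agent. The value is reported as the MIC.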

[4] = test system: Escherichia coli; test: Concentration required for 90% inhibition against 60 kDa penicillin-binding protein 3 binding using [14C]-Pen G as the radioligand.; summary of the method: as §1
[5] = target: T2, Peptidoglycan D,D-transpeptidase MrdA (Escherichia coli K-12) (UniProt P0AD65); test: Concentration required for 90% inhibition against 66 kDa penicillin-binding protein 2 binding using [14C]-Pen G as the radioligand.; summary of the method: as §1
T2 sequence (whole entry): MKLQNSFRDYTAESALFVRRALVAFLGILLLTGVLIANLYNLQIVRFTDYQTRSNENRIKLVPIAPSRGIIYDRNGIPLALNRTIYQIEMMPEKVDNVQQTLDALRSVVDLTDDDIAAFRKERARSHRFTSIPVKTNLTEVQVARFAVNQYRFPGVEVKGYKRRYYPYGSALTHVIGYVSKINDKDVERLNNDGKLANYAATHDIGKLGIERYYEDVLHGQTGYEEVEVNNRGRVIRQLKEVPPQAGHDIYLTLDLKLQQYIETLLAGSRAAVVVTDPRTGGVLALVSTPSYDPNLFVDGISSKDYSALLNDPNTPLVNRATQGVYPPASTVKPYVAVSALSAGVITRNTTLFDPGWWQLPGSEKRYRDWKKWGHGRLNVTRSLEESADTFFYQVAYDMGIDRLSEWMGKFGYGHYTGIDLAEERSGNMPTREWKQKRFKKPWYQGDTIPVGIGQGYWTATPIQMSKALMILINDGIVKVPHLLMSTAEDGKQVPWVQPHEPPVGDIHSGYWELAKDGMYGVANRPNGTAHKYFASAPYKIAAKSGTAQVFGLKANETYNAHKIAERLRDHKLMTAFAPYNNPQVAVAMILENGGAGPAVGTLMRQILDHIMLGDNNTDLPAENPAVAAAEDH

[6] = test system: Streptococcus pyogenes; test: In vitro antibacterial activity against Streptococcus pyogenes 4; type: functional
Summary of the method: (§4)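 Broth macrodilution with serial 2-fold dilutions in cation-supplemented Mueller-Hinton broth containing 10% goat serum. The value is reported as the MIC.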

[7] = test system: Enterobacter cloacae; test: In vitro antibacterial activity against Enterobacter cloacae 5699; type: functional; summary of the method: as §2
[8] = test system: Serratia marcescens; test: In vitro antibacterial activity against Serratia marcescens SM; type: functional; summary of the method: as §2
[9] = test system: Escherichia coli; test: Antibacterial activity against Escherichia coli DC-O; type: functional; summary of the method: as §2
[10] = test system: Streptococcus pneumoniae; test: In vitro antibacterial activity against Streptococcus pneumoniae 6301; type: functional; summary of the method: as §4
[11] = test system: Citrobacter freundii; test: In vitro antibacterial activity against Citrobacter freundii BS 16; type: functional; summary of the method: as §2
[12] = test system: Enterobacter cloacae; test: In vitro antibacterial activity against Enterobacter cloacae P99; type: functional; summary of the method: as §2
[13] = test system: Klebsiella pneumoniae; test: In vitro antibacterial activity against Klebsiella pneumoniae A; type: functional; summary of the method: as §2
[14] = test system: Pseudomonas aeruginosa; test: In vitro antibacterial activity against Pseudomonas aeruginosa 5712; type: functional; summary of the method: as §2
[15] = target: T3, Penicillin-binding protein 1A (Escherichia coli K-12) (UniProt P02918); test: Concentration required for 90% inhibition against 90 kDa penicillin-binding protein 1a binding using [14C]-Pen G as the radioligand.; summary of the method: as §1
T3 sequence (whole entry): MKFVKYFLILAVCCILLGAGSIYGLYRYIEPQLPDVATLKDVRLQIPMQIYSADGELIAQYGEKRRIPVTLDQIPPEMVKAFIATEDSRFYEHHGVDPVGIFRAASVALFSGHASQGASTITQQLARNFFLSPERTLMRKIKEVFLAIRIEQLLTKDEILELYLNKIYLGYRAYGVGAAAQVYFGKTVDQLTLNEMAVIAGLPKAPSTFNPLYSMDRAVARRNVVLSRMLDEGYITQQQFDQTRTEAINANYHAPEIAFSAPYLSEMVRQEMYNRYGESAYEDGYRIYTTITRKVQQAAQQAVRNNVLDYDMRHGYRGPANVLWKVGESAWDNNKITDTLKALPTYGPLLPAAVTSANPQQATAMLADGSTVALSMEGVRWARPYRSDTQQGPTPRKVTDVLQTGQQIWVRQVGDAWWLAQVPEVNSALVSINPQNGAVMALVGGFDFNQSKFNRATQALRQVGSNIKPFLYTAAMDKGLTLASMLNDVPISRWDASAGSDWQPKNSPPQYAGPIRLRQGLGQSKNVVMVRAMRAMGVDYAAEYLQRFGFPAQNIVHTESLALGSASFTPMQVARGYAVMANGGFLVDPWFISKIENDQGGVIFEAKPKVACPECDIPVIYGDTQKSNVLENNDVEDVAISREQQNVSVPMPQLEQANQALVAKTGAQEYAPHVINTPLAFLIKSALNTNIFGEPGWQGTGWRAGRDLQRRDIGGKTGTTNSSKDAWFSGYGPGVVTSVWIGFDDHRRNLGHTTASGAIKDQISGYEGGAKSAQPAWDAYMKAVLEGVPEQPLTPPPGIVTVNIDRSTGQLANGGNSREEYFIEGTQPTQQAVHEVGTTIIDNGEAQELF

[16] = test system: Staphylococcus aureus; test: In vitro antibacterial activity against Staphylococcus aureus Smith(MS); type: functional; summary of the method: as §3

For `C[N+]1(CC2=C(C(=O)[O-])N3C(=O)[C@@H](NC(=O)COc4ccccc4)[C@H]3SC2)CCN(c2c(F)cc3c(=O)c(C(=O)O)cn(CCF)c3c2F)CC1`, the Concentration [1] was 100 µg/mL, the MIC [2] was 0.5 µg/mL (≈ 0.699 µM) and the MIC [3] was 1 µg/mL (≈ 1.4 µM). The Concentration [4] was 2 µg/mL, the Concentration [5] was > 100 µg/mL and the MIC [6] was 0.063 µg/mL (≈ 0.088 µM). The MIC [7] was 0.5 µg/mL (≈ 0.699 µM), the MIC [8] was 2 µg/mL (≈ 2.79 µM) and the MIC [9] was 8 µg/mL (≈ 11.2 µM). It also gave an MIC [10] of 0.25 µg/mL (≈ 0.349 µM), an MIC [11] of 2 µg/mL (≈ 2.79 µM) and an MIC [12] of 0.5 µg/mL (≈ 0.699 µM). For the same compound, the MIC [13] was 0.5 µg/mL (≈ 0.699 µM), the MIC [14] was 32 µg/mL (≈ 44.7 µM) and the Concentration [15] was 10 µg/mL. The MIC [16] was 0.5 µg/mL (≈ 0.699 µM).
In the case of `CO/N=C(\C(=O)N[C@@H]1C(=O)N2C(C(=O)O)=C(COC(=O)c3cn(CCF)c4c(F)c(N5CCN(C)CC5)c(F)cc4c3=O)CS[C@H]12)c1csc(N)n1`, the Concentration [1] is reported as 2 µg/mL, the MIC [2] is reported as 0.063 µg/mL (≈ 0.0824 µM) and the MIC [3] is reported as 1 µg/mL (≈ 1.31 µM). The Concentration [4] was 0.1 µg/mL, the Concentration [5] was 100 µg/mL and the MIC [6] was < 0.008 µg/mL. The MIC [7] was 0.25 µg/mL (≈ 0.327 µM), the MIC [8] was 0.125 µg/mL (≈ 0.163 µM) and the MIC [9] was 0.12 µg/mL (≈ 0.157 µM). The MIC [10] was < 0.008 µg/mL, the MIC [11] was 0.25 µg/mL (≈ 0.327 µM) and the MIC [12] was 0.125 µg/mL (≈ 0.163 µM). It also gave an MIC [13] of 0.125 µg/mL (≈ 0.163 µM), an MIC [14] of 16 µg/mL (≈ 20.9 µM) and a Concentration [15] of 0.1 µg/mL. It also gave an MIC [16] of 1 µg/mL (≈ 1.31 µM).
